pIC50: −log10 of the molar value.
Legend:
Rattus norvegicus [1] = species: Rattus norvegicus; assay: Metabolic stability after incubation for 30 minutes in rat liver in hypoxic condition in absence of NADPH; format: functional
Outline: (§1)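 Phenobarbital-induced rat liver S-9 fraction, substrate 2.5 mM final, with 5 mM NADPH or no cofactor, 30 min at 37 °C, oxic or nitrogen-purged (hypoxic). Quenched with ice-cold methanol and centrifuged; supernatant analysed by TLC densitometry (ethyl acetate/ethanol eluent) for unchanged parent, reported as % remaining, mean ± SD of three experiments.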

Rattus norvegicus [2] = species: Rattus norvegicus; assay: Metabolic stability after incubation for 30 minutes in rat liver in oxic condition in absence of NADPH; format: functional; outline: as §1
Rattus norvegicus [3] = species: Rattus norvegicus; assay: Alkylating Activity after incubation for 30 minutes in rat liver in oxic condition in absence of NADPH; format: functional, organism-based
Outline: (§2)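 Phenobarbital-induced rat liver S-9 fraction (17.9 or 18.2 mg/mL protein), substrate 2.5 mM final (added in methanol/water 50:50), NADPH 5 mM or no cofactor, 30 min at 37 °C. Hypoxic samples purged with nitrogen 15–20 min in sealed vials. Stopped with ice-cold methanol, proteins removed; alkylating activity by NBP assay, absorbance at 542 nm, mean of two experiments.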

Rattus norvegicus [4] = species: Rattus norvegicus; assay: Alkylating Activity after incubation for 30 minutes in rat liver in oxic condition in presence of NADPH; format: functional, organism-based; outline: as §2
Rattus norvegicus [5] = species: Rattus norvegicus; assay: Metabolic stability after incubation for 30 minutes in rat liver in hypoxic condition in presence of NADPH; format: functional; outline: as §1
Rattus norvegicus [6] = species: Rattus norvegicus; assay: Alkylating Activity after incubation for 30 minutes in rat liver in Hypoxic condition in absence of NADPH; format: functional, organism-based; outline: as §2
Rattus norvegicus [7] = species: Rattus norvegicus; assay: Alkylating Activity after incubation for 30 minutes in rat liver in Hypoxic condition in presence of NADPH; format: functional, organism-based; outline: as §2
Rattus norvegicus [8] = species: Rattus norvegicus; assay: Metabolic stability after incubation for 30 minutes in rat liver in oxic condition in presence of NADPH; format: functional; outline: as §1
V79 = assay: In vitro cytotoxicity against Chinese hamster lung (V-79 cells) fibroblast determined using sulforhodamine B (SRB) assay; format: functional, cell-based; conditions: Cricetulus griseus
Outline: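 V-79 Chinese hamster lung fibroblasts, about 15×10^3 cells/well, preincubated 24 h, then drug at eight concentrations for 48 h, aerobic. Fixed with cold TCA, stained with 0.4% SRB, dye solubilized in 10 mM Tris, read at 564 nm. % growth versus untreated control; first-order decay fit gives IC50. Triplicates, three experiments, mean ± SD.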

Compound | Compound remaining (Rattus norvegicus [1]) | Compound remaining (Rattus norvegicus [2]) | Absorbance (Rattus norvegicus [3]) | Absorbance (Rattus norvegicus [4]) | Compound remaining (Rattus norvegicus [5]) | Absorbance (Rattus norvegicus [6]) | Absorbance (Rattus norvegicus [7]) | Compound remaining (Rattus norvegicus [8]) | pIC50 (V79)
NP(=O)(OCCc1noc2ccccc12)N(CCCl)CCCl (stereo unspecified) | 98% | 97% | 0.26 | 1.97 | 34% | 0.38 | 2.02 | 33% | 3.39
CCc1noc2ccccc12 | – | – | – | – | – | – | – | – | < 2.70
COc1ccc2c(CCOP(N)(=O)N(CCCl)CCCl)noc2c1 (stereo unspecified) | 79% | 78% | 0.32 | 2.31 | 45% | 0.42 | 2.35 | 46% | 3.62
NP(=O)(OCCc1noc2ccc([N+](=O)[O-])cc12)N(CCCl)CCCl (stereo unspecified) | 76% | 79% | – | – | 1% | 0.85 | 2.23 | 1% | 3.51
